Measurements: ChEMBL document CHEMBL1127309, “A novel and useful descriptor for hydrophobicity, partition coefficient micellar-water, and its application to a QSAR study of antiplatelet agents” (J Med Chem, 1994)

Key:
[1] = Retention time at 30 mM; type: ADME; conditions: 30000 µM
In short: (§1)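 Reversed-phase HPLC on a C8 column (4.6 × 100 mm, 10 µm) at room temperature (22-25 °C). The mobile phase was Brij35 micelle solution in 10 mM phosphate buffer, pH 4.01, run separately at 25, 30, 35 and 40 mM Brij35. NaNO₃ served as the dead-time marker.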

Rattus norvegicus [2] = experiment: Tested for inhibitory activity on rat platelet aggregation induced by collagen measured after 1 hr of oral administration of compound (10 mg/kg) in rat.; type: functional
[3] = Retention time at 25 mM; type: ADME; conditions: 25000 µM; in short: as §1
[4] = Retention time at 35 mM; type: ADME; conditions: 35000 µM; in short: as §1
[5] = Retention time at 40 mM; type: ADME; conditions: 40000 µM; in short: as §1
Rattus norvegicus [6] = experiment: Tested for antiplatelet activity in rat by conversion of the original antiplatelet activity data (%) to antiplatelet activity values at 10 umol/kg; type: functional
Rattus norvegicus [7] = experiment: Tested for inhibitory activity on rat platelet aggregation induced by collagen ex vivo measured after 1 hr of oral administration of compound (10 mg/kg) in rat.; type: functional

| Retention time [1] [min] | Retention time [3] [min] | Retention time [4] [min] | Retention time [5] [min] | Compound | Inhibition (Rattus norvegicus [2]) [%] | Log APA (Rattus norvegicus [6]) | Inhibition (Rattus norvegicus [7]) [%] |
| --- | --- | --- | --- | --- | --- | --- | --- |
| 4.92 | 5.2 | 4.64 | 4.39 | Cc1ccccc1-c1nc(C)c(-c2cccnc2)[nH]1 | 6 | 0.18 | – |
| 3.37 | 3.58 | 3.21 | 3.07 | Cc1[nH]c(-c2ccccc2N)nc1-c1cccnc1 | 25 | 0.8 | – |
| 7.94 | 8.79 | 7.27 | 6.7 | COC(=O)Nc1ccccc1-c1nc(C)c(-c2cccnc2)[nH]1 | – | 1.4 | 73 |
| 3.41 | 3.56 | 3.19 | 3 | Cc1nc2cc(Cl)c(-c3nc(C)c(-c4cccnc4)[nH]3)cc2[nH]1 | 15 | 0.68 | – |
| 1.294 | 1.3 | 1.28 | 1.271 | Cc1nc2cc(-c3nc(C)c(-c4cccnc4)[nH]3)c(C)cc2[nH]1 | 18 | 0.74 | – |
| 2.6 | 2.75 | 2.5 | 2.41 | COc1cc(OC)c(-c2nc(C)c(-c3cccnc3)[nH]2)cc1NC(C)=O | 24 | 0.93 | – |
| 8.14 | 9.36 | 7.24 | 6.52 | COc1c(-c2nc(C)c(-c3cccnc3)[nH]2)cc(Cl)c2[nH]c(C)nc12 | 51 | 1.3 | – |
| 4.21 | 4.59 | 3.97 | 3.76 | COc1ccccc1-c1nc(C)c(-c2cccnc2)[nH]1 | 49 | 1.1 | – |
| 5.44 | 6.01 | 5.08 | 4.77 | CCOc1ccccc1-c1nc(C)c(-c2cccnc2)[nH]1 | 45 | 1.1 | – |
| 9.08 | 10.35 | 8.08 | 7.33 | COc1cc(NC(C)=O)c([N+](=O)[O-])cc1-c1nc(C)c(-c2cccnc2)[nH]1 | 86 | 1.5 | – |
| 1.362 | 1.375 | 1.345 | 1.331 | COc1cc2c(cc1-c1nc(C)c(-c3cccnc3)[nH]1)nc(O)n2C | 11 | 0.57 | – |
| 7.12 | 9.21 | 6.57 | 6.18 | CCOC(=O)COc1ccccc1-c1nc(C)c(-c2cccnc2)[nH]1 | 12 | 0.6 | – |
| 3.47 | 3.68 | 3.27 | 3.1 | COc1c(-c2nc(C)c(-c3cccnc3)[nH]2)cc(Cl)c2[nH]c(CCC(=O)O)nc12 | 6 | 0.4 | – |
| 1.301 | 1.32 | 1.296 | 1.289 | COc1c(-c2nc(C)c(-c3cccnc3)[nH]2)cc2nc(O)[nH]c2c1Cl | 17 | 0.79 | – |
| 2.7 | 2.79 | 2.56 | 2.43 | COc1c(-c2nc(C)c(-c3cccnc3)[nH]2)ccc2[nH]c(C)nc12 | 16 | 0.72 | – |
| 2.16 | 2.23 | 2.06 | 1.99 | COc1cc2[nH]c(C)nc2cc1-c1nc(C)c(-c2cccnc2)[nH]1 | 21 | 0.83 | – |
| 4.36 | 4.69 | 4.05 | 3.79 | COc1c(-c2nc(C)c(-c3cccnc3)[nH]2)cc2nc(C)[nH]c2c1Cl | 63 | 1.4 | – |
| 7.01 | 7.95 | 6.32 | 5.78 | COc1cc(NC(C)=O)c(Cl)cc1-c1nc(C)c(-c2cccnc2)[nH]1 | 65 | 1.4 | – |
| 7.01 | 7.65 | 6.46 | 6 | CSc1ccccc1-c1nc(C)c(-c2cccnc2)[nH]1 | 32 | 0.95 | – |
| 7.83 | 8.63 | 7.17 | 6.64 | Cc1[nH]c(-c2ccccc2Cl)nc1-c1cccnc1 | 9 | 0.38 | – |
| 7.84 | 8.75 | 7.13 | 6.57 | Cc1[nH]c(-c2ccccc2F)nc1-c1cccnc1 | 98 | 1.4 | – |
| 5.78 | 6.34 | 5.35 | 5 | CNC(=O)Nc1ccccc1-c1nc(C)c(-c2cccnc2)[nH]1 | 46 | 1.1 | – |
